Laboratory results: ChEMBL document CHEMBL2046409, “Design and synthesis of active site inhibitors of the human farnesyl pyrophosphate synthase: apoptosis and inhibition of ERK phosphorylation in multiple myeloma cells” (J Med Chem, 2012)
Calls of active or inactive are those of the source. The rule behind the calls is not given here.

Tests used:
[1] = Antiproliferative activity against human KMS-28PE after 72 hrs by MTT assay; format: functional
[2] = Antiproliferative activity against human […] after 72 hrs by MTT assay; format: functional
Method in brief: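 Cells seeded at 10,000/well and rested 2 h, then given compound diluted in culture medium as a half-log series spanning 100 nM–333 μM. Incubated 72 h at 37 °C in 5% CO2. MTT read at OD490.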

[3] = Antiproliferative activity against human JJN-3 after 72 hrs by MTT assay; format: functional; conditions: JJN-3, 72 h
[4] = target: T1, Farnesyl pyrophosphate synthase (Homo sapiens, UniProt P14324); assay: Inhibition of human recombinant N-terminal-His6 tagged FPPS expressed in Escherichia coli BL21 using [14C]IPP and GPP as substrate incubated for 10 mins prior to substrate addition measured after 10 mins by scintillation counting
T1 sequence (P14324 whole entry): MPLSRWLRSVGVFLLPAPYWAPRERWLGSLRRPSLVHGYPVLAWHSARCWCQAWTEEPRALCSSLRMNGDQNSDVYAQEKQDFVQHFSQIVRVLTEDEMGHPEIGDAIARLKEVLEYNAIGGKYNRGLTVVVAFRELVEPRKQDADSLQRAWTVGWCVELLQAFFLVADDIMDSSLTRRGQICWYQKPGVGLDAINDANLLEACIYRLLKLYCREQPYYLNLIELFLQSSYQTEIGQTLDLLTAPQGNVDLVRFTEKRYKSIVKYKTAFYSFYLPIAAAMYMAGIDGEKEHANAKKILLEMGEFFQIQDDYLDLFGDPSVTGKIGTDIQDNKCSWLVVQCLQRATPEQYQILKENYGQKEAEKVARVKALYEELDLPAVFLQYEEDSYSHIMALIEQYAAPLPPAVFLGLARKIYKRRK

[5] = target: T1, Farnesyl pyrophosphate synthase; assay: Inhibition of human recombinant N-terminal-His6 tagged FPPS expressed in Escherichia coli BL21 using [3H]IPP and GPP as substrate measured after 20 mins by liquid scintillation counting
[6] = target: T1, Farnesyl pyrophosphate synthase; assay: Inhibition of human FPPS using […] as substrate incubated for 30 mins prior to substrate addition measured after 20 mins by scintillation counting
[7] = Induction of apoptosis in human KMS-28PE cells assessed as viable cells at 1 uM after 48 hrs by AnnexinV/7AAD staining-based flow cytometric assay (reference value: 93%); format: functional; conditions: read-out: Activity
[8] = Induction of apoptosis in human KMS-28PE cells assessed as early apoptotic cells at 100 uM after 48 hrs by AnnexinV/7AAD staining-based flow cytometric assay (reference value: 1.44%); format: functional
[9] = Induction of apoptosis in human KMS-28PE cells assessed as late apoptotic cells at 1 uM after 48 hrs by AnnexinV/7AAD staining-based flow cytometric assay (reference value: 5.18%); format: functional
RPMI-8226 = assay: Inhibition of ERK protein expression level in human RPMI8226 cells at 100 uM up to 20 mins by Western blot analysis; format: functional, cell-based
Method in brief: (§1)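 RPMI8226 cells serum-starved overnight, then stimulated with 10% FBS with or without 100 μM inhibitor for 0 (starved only), 10 and 20 min. Washed in ice-cold PBS/BSA and lysed in Triton/deoxycholate buffer with protease inhibitors. ERK and pERK detected by Western blot with HRP secondary antibodies and ECL chemiluminescence.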

[10] = Induction of apoptosis in human KMS-28PE cells assessed as early apoptotic cells at 1 uM after 48 hrs by AnnexinV/7AAD staining-based flow cytometric assay (reference value: 1.44%); format: functional
[11] = Induction of apoptosis in human KMS-28PE cells assessed as viable cells at 100 uM after 48 hrs by AnnexinV/7AAD staining-based flow cytometric assay (reference value: 93%); format: functional; conditions: read-out: Activity
[12] = Induction of apoptosis in human KMS-28PE cells assessed as late apoptotic cells at 100 uM after 48 hrs by AnnexinV/7AAD staining-based flow cytometric assay (reference value: 5.18%); format: functional
[13] = Induction of apoptosis in human KMS-28PE cells assessed as necrotic cells at 100 uM after 48 hrs by AnnexinV/7AAD staining-based flow cytometric assay (reference value: 0.36%); format: functional
[14] = Induction of apoptosis in human KMS-28PE cells assessed as necrotic cells at 1 uM after 48 hrs by AnnexinV/7AAD staining-based flow cytometric assay (reference value: 0.36%); format: functional
[15] = target: T2, Farnesyl pyrophosphate synthase (Homo sapiens) (UniProt P14324); assay: Inhibition of FPPS in human RPMI8226 cells assessed as inhibition of Ras-mediated ERK phosphorylation at 100 uM up to 20 mins by Western blot analysis; format: cell-based; conditions: RPMI-8226; method in brief: as §1
T2 sequence (whole entry): T1 sequence (P14324 whole entry)

SMILES: O=P(O)(O)C(O)(Cn1ccnc1)P(=O)(O)O [ZOLEDRONIC ACID]
- EC50 [1]: 6.4 µM
- EC50 [2]: 10.5 µM
- EC50 [3]: 9.4 µM

SMILES: CC(C)=CCC/C(C)=C/CC(C/C=C(\C)CCC=C(C)C)(P(=O)(O)O)P(=O)(O)O [DIGERANYL BISPHOSPHONATE]
- IC50 [4]: > 10 µM

SMILES: Cc1ccc(-c2ccnc(NC(P(=O)(O)O)P(=O)(O)O)c2)cc1
- IC50 [4]: 0.035 µM

SMILES: O=P(O)(O)C(O)(Cc1cccnc1)P(=O)(O)O [RISEDRONIC ACID]
- EC50 [1]: 10.6 µM
- EC50 [3]: 10 µM

SMILES: O=P(O)(O)C(Nc1cc(-c2ccc3[nH]ncc3c2)ccn1)P(=O)(O)O
- IC50 [4]: 0.43 µM

SMILES: O=P(O)(O)C(Nc1cc(-c2ccc(OC3CCC3)cc2)ccn1)P(=O)(O)O
- IC50 [4]: 0.035 µM
- IC50 [5]: 2.09 µM

SMILES: CCCCCCCCCCOc1ccc[n+](CC(P(=O)([O-])O)P(=O)(O)O)c1 (stereo not drawn)
- IC50 [6]: 0.1 µM

SMILES: O=P(O)(O)C(F)(Cc1cncc(-c2ccc3[nH]ncc3c2)c1)P(=O)(O)O
- IC50 [4]: 0.52 µM

SMILES: O=P(O)(O)C(Nc1cc(-c2ccc(OC3CCCC3)cc2)ccn1)P(=O)(O)O
- viability at 1 µM [7]: 91.8%
- IC50 [4]: 0.032 µM
- Activity [8]: 5.64%
- Activity [9]: 5.94%
- inhibition (RPMI-8226): inactive
- Activity [10]: 1.81%
- IC50 [5]: 0.785 µM
- viability at 100 µM [11]: 84.8%
- EC50 [1]: 3.2 µM
- Activity [12]: 9.15%
- EC50 [2]: 3.6 µM
- EC50 [3]: 8.6 µM
- Activity [13]: 0.46%
- Activity [14]: 0.4%
- inhibition [15]: Active

SMILES: O=P(O)(O)C(F)(Cc1cncc(-c2ccccc2)c1)P(=O)(O)O
- IC50 [4]: 0.115 µM
